Assay: S. cerevisiae growth inhibition in restrictive medium, OD615, pilot screen, restrictive growth control, yeast lifespan reduction project (AID 706);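 note: modified DeaD lifespan yeast strain shifted to restrictive glucose medium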
Details: OD615, 48 h, at 10 µM, stronger effect = higher value;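 active = growth inhibition above a set limit, 3 SD over mean compound inhibition, in both replicates (cut at about 43% in these data); inconclusive = above the limit in only one replicate; inactive = at or below the limit in both replicates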
Summary of the method: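 System: modified S. cerevisiae. Buffer or medium: CSMM-D glucose medium. Incubation: 4 h pre-growth plus 48 h compound exposure, 30 °C. Detection: absorbance (optical density) measured at 615 nm.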

Growth inhibition, inactive:
CC1CCc2nn(CC(=O)NCc3ccc4c(c3)OCO4)cc2C1 (stereo not given) -4.54%, CCC(C)(C(=O)NC1CCCC1)N(Cc1cccs1)C(C)=O (stereo not given) -23.3%, COc1ccc(CCNC(=O)c2cnn3ccccc23)c(OC)c1OC -2.3%, CC1CCCN(S(=O)(=O)c2coc(C(N)=O)c2)C1 (stereo not given) -4.31%, Cn1c(C(=O)NCC2CCCO2)cc2c(=O)n(C)c3ccccc3c21 (stereo not given) 12.4%, O=C(Nc1cnn(Cc2ccc(Cl)cc2Cl)c1)c1noc2c1CCCC2 -1.65%, Clc1cccc(N2CCN(Cc3nc(-c4ccccc4)no3)CC2)c1 0.865%, COC(=O)C1=C(C)NC(C)=C(C(=O)OC)C1C1CC=CCC1 (stereo not given) -21.7%, Cc1nnc(SCC(=O)NCc2ccccc2)s1 -11.3%, CC1=C(C(=O)Nc2ccc(F)cc2)C(c2cccc(C)c2)n2nc(CCCO)nc2N1 (stereo not given) -3%, CCOc1ccc(OCCCCN(C)C)cc1 3.69%, CCCC(=O)C1=C(N(C)c2ccccc2)CC(C)(C)C(C(=O)OC)C1=O (stereo not given) -2.86%, CC1Cc2ccccc2N1C(=O)C12CCC(C)(C(=O)C1)C2(C)C (stereo not given) -14.9%, CC1CN(c2ccc(Oc3ccccc3)cc2)c2nc3c(c(=O)n(CC(N)=O)c(=O)n3C)n2C1 (stereo not given) 6.34%, COc1ccc(N2CCN(C(c3ccccc3)c3sc4nc(C)nn4c3O)CC2)cc1 (stereo not given) -0.505%, O=C(CCn1c(=O)oc2ccccc21)NCc1ccco1 -2.52%, COc1cccc(C2CC(c3ccc(C)cc3)n3nc(N)nc3N2)c1 (stereo not given) 9.55%, Cc1onc(-c2c(Cl)cccc2Cl)c1C(=O)NCC1CCCO1 (stereo not given) -5.78%, CC(=O)Nc1cccc(NC(=O)CSc2nn3c(=O)c(C)nnc3s2)c1 -16%, Cc1ccc2cc(CCNC(=O)C(C)C)c(=O)[nH]c2c1C -19.7%, CCOC(=O)c1c(C)n(C)c2c(C)cc(O)c(OC(C)=O)c12 -6.75%, CC(C)(O)C#Cc1ccc(C(=O)N2CCN(C(=O)c3ccco3)CC2)cc1 -11.2%, COc1ccc(-n2ncc3c(N4CCC(C)CC4)ncnc32)cc1 -0.39%, CCc1nc2sc(C)c(C)c2c(=O)n1CCO 0.805%, COc1cc2c(cc1OC)CN(C(=O)CSc1nc3[nH]ncc3c(=O)n1-c1ccccc1)CC2 -24.6%, Cc1ccccc1-n1c(Cn2c(=O)sc3ccccc32)nnc1SCC(N)=O -3.06%, Cc1nc2sc(C(c3cccs3)N3CCOCC3)c(O)n2n1 (stereo not given) -11.9%, Cc1nc2ccccc2c2oc(C(=O)N3CCN(C(=O)c4ccco4)CC3)cc12 2.71%, CCC(C)NC(=O)c1cn(CC)c2ccc(S(=O)(=O)N(C)C)cc2c1=O (stereo not given) 14.4%, O=C(OCN1C(=O)c2ccccc2C1=O)C1CCCCC1 -9.12%, O=C(Nc1nc(-c2ccccn2)cs1)C1CC1 1.15%, COCCOC(=O)C1=C(C)N=c2s/c(=C\c3cccs3)c(=O)n2C1c1cccs1 (stereo not given) 1.78%, CCOC(=O)c1sc2nc(NC(=O)C(C)(C)C)sc2c1C 5.62%, Cn1c(Cc2ccccc2)nnc1SCC(=O)NC1CCCCC1 10%, CCCNC(=O)C1CC(=O)N(c2ccc(OCC(=O)Nc3cc(C)cc(C)c3)cc2)C1 (stereo not given) -25.6%, O=P(O)(CN1CCCCCC1)CN1CCCCCC1 -8.96%, O=c1oc2c3c4c(cc2cc1-c1nc2ccccc2[nH]1)CCCN4CCC3 -0.465%, CCOC(=O)c1[nH]c(C)c(C(=O)NC)c1C -10.2%, CCCOc1ccc(C2C(C(=O)OC)=CN(CCOC)C=C2C(=O)OC)cc1 12.8%, CCCCN(CC)CCCNC(=O)c1cc2c(=O)n(C)c3ccccc3c2n1C -1.18%

— PubChem BioAssay
